Columns and labels:
Plasmodium falciparum [1] = experiment: Parasite growth in chloroquine-sensitive Plasmodium falciparum NF54; type: functional, organism-based
How it was run: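 P. falciparum NF54 or K1 was maintained by the Trager-Jensen culture method with minor variations. Growth inhibition was measured by a semiautomated microdilution assay on asynchronous stock cultures.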

[2] = biological target: hematin (cell-free polymerization, no protein); experiment: Inhibition of hematin polymerization
[3] = Association constant evaluated towards Hematin mu-oxo dimer
Plasmodium falciparum [4] = experiment: Parasite growth in chloroquine-resistant Plasmodium falciparum K1

`CCN(CC)CC(C)Nc1ccnc2cc(Cl)ccc12` (stereo not given) showed an IC50 (Plasmodium falciparum [1]) of 0.041 µM, an IC50 [2] of 18 µM and a Ka [3] of 270000 M⁻¹. For the same compound, the IC50 (Plasmodium falciparum [4]) was 0.093 µM.
For `CCN(CC)CCCC(C)Nc1ccnc2ccccc12` (stereo not given), the IC50 (Plasmodium falciparum [1]) was 0.35 µM, the IC50 [2] was greater than 2500 µM and the Ka [3] was 85000 M⁻¹. The IC50 (Plasmodium falciparum [4]) was 8 µM.
`CCN(CC)CCCC(C)Nc1cc(C)nc2cc(Cl)ccc12` (stereo not given) showed an IC50 (Plasmodium falciparum [1]) of 0.15 µM, a Ka [3] of 91000 M⁻¹ and an IC50 (Plasmodium falciparum [4]) of 1.1 µM.
With `CCN(CC)CCCC(C)Nc1ccnc2cc(N)ccc12` (stereo not given) the IC50 (Plasmodium falciparum [1]) was 2.6 µM, the IC50 [2] was greater than 2500 µM and the Ka [3] was 290000 M⁻¹. It also gave an IC50 (Plasmodium falciparum [4]) of 4.3 µM.
In the case of `CCN(CC)CCCC(C)Nc1ccnc2ccc(Cl)cc12` (stereo not given), the IC50 (Plasmodium falciparum [1]) is reported as 0.17 µM, the IC50 [2] is reported as greater than 2500 µM and the IC50 (Plasmodium falciparum [4]) is reported as 4.9 µM.
In the case of `CCNc1ccnc2cc(Cl)ccc12`, the IC50 (Plasmodium falciparum [1]) is reported as 0.82 µM, the IC50 [2] is reported as 70 µM and the Ka [3] is reported as 46000 M⁻¹. For the same compound, the IC50 (Plasmodium falciparum [4]) was 0.87 µM.
`CCN(CC)CCCC(C)Nc1ccnc2cc([N+](=O)[O-])ccc12` (stereo not given) gave an IC50 (Plasmodium falciparum [1]) of 0.015 µM, a Ka [3] of 290000 M⁻¹ and an IC50 (Plasmodium falciparum [4]) of 0.068 µM.
With `CCC(CC)CCCC(C)Nc1ccnc2cc(Cl)ccc12` (stereo not given) the IC50 (Plasmodium falciparum [1]) was 0.054 µM, the Ka [3] was 79000 M⁻¹ and the IC50 (Plasmodium falciparum [4]) was 0.2 µM.
Work on `CCN(CC)CCCC(C)Nc1c(C)cnc2cc(Cl)ccc12` (stereo not given) yielded an IC50 (Plasmodium falciparum [1]) of 0.02 µM, an IC50 [2] of 15 µM and a Ka [3] of 150000 M⁻¹. It also gave an IC50 (Plasmodium falciparum [4]) of 0.059 µM.
For `CCN(CC)CCCC(C)Nc1ccnc2cc(Br)ccc12` (stereo not given), the IC50 (Plasmodium falciparum [1]) was 0.093 µM, the Ka [3] was 120000 M⁻¹ and the IC50 (Plasmodium falciparum [4]) was 1.4 µM.
`CCN(CC)CCCCC(C)Nc1ccnc2cc(Cl)ccc12` (stereo not given) showed an IC50 (Plasmodium falciparum [1]) of 0.024 µM, a Ka [3] of 150000 M⁻¹ and an IC50 (Plasmodium falciparum [4]) of 0.42 µM.
`Nc1ccnc2cc(Cl)ccc12` gave an IC50 (Plasmodium falciparum [1]) of 1.7 µM, a Ka [3] of 52000 M⁻¹ and an IC50 (Plasmodium falciparum [4]) of 1 µM.
In the case of `CCNCCCC(C)Nc1ccnc2cc(Cl)ccc12` (stereo not given) [DESETHYLCHLOROQUINE], the IC50 (Plasmodium falciparum [1]) is reported as 0.045 µM, the IC50 [2] is reported as 15 µM and the Ka [3] is reported as 180000 M⁻¹. The IC50 (Plasmodium falciparum [4]) was 1.3 µM.
